# Screening results: PubChem BioAssay, several laboratories
# Ecoli WT expand: blocks growth of wild type E. coli BW25113; OD600 absorbance; growth inhibition, % at 100 µM; 98,000 tested, 0.15% active; AID 710;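 active = growth inhibition above about 50% at one test dose, limit read from the data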;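 also: growth measured after 20 h incubation at 37 °C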
# Ecoli tolC: growth inhibitors of E. coli BW25113 tolC mutant; AID 573; growth inhibition, % at 10 µM (by protocol); 65,000 tested, 2.2% active; OD615;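 active = growth inhibition at or above a cutoff equal to the mean over every tested compound plus 3 SD, cut at about 60% in these data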;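 also: growth measured after 20 h incubation at 37 °C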
#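 Test system – E. coli BW25113 ΔtolC::kan, tolC deletion mutant strain · Detection – OD at 615 nm · Buffer or medium – LB with kanamycin 50 µg/mL · Times – 20 h compound exposure of bacteria at 37 °C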
# DAT uptake mod: modulates human dopamine transporter uptake under cocaine; B-score at 10 µM; AID 449768; 110,000 tested, 1.3% active; LLC-PK1 hDAT cells, [14C]-dopamine uptake with cocaine IC80; actives deviate in either direction; Q01959;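 active = Z score or B-score, a plate-position-corrected score, falls beyond the plate's 99.7% confidence bounds, in either direction; inactive = both scores lie inside the 99.7% bounds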;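 also: scored against the spread of the other compound wells on the same plate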
# Target sequence (Q01959 whole entry, looked up): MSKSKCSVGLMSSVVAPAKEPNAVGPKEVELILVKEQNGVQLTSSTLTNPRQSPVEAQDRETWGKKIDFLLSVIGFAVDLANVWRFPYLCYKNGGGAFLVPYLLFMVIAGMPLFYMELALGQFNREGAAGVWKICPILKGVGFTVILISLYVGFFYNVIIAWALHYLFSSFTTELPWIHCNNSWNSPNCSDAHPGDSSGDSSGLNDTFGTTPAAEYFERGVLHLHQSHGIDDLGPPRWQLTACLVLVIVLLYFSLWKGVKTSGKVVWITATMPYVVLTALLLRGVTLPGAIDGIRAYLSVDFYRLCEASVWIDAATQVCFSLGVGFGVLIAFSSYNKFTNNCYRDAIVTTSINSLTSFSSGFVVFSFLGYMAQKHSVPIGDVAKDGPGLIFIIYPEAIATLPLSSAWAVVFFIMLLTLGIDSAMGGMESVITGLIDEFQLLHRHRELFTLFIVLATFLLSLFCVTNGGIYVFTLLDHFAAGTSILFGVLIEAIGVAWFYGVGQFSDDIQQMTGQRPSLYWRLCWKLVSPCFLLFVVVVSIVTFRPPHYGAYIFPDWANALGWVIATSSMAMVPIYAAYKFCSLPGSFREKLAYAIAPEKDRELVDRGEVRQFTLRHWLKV
# PostGolgi yeast: growth inhibition of a yeast mutant, post-Golgi transport screen; 98,000 tested, 0.9% active; inhibition, % at 10 µM; post-Golgi transport phenotypic cell assay;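 also: yeast cells grown in 1536-well plates; yeast grown about 18 h at 30C before absorbance read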
# PostGolgi ctrl: growth of the yeast control strain, post-Golgi counter-screen. 98,000 tested, 5% active. inhibition, % at 10 µM. efflux-deficient yeast background strain, growth absorbance A615, 16 h
# D1 mod: allosteric modulators of human D1 dopamine receptor. 58,000 tested, 5.9% active. B-score at 10 µM. P21728. HEK293 D1, CRE-luciferase, dopamine EC30 potentiation; actives deviate in either direction;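 active = luminescence count or its row- and column-corrected plate score outside the 99.7% band of the plate's sample wells, on either side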
# * marks the source's active call; other numbers are inactive results; . = no result given. Rows were chosen to be rich in hits. Some 9.3% of all compounds tested hit in one or more screens of this group. Rule as the data show it, unless noted: active = inhibition above about 30%; inactive = the rest.
SMILES,Ecoli WT expand,Ecoli tolC,DAT uptake mod,PostGolgi yeast,PostGolgi ctrl,D1 mod
CCCC(C(=O)NCc1ccc(OC)cc1)N(Cc1ccco1)C(=O)c1snc(C(N)=O)c1N (stereo not drawn),-9,19,1.8,-8,19,-0.88
O=C(NC1CCCCCC1)c1cccc(N2CCCC2=O)c1,4,-15,-0.65,-1,13,-2.7
COC(=O)c1ccc(C(=O)OC)c(N)c1,11,-12,0.84,2,7,-0.99
CC(C)(C)CN1C(N)=NC[C@@H]1Cc1ccccc1,.,.,-2.7*,.,.,.
CCNC(=O)N1CCNC(=O)C1CC(=O)OC (stereo not drawn),-6,-6,0.18,1,31*,0.15
CCC(C(=O)NCc1ccc(F)cc1)N(Cc1ccco1)C(=O)c1snc(C(N)=O)c1N (stereo not drawn),-4,3,4.3*,3,11,0.022
CCOC(=O)c1c(C)noc1CP(=O)(c1ccccc1)c1ccccc1,-1,-3,-0.28,-4,6,.
COc1ccc(-c2coc3cc(OC)cc(OC)c3c2=O)cc1,.,.,2.4,.,.,.
CCOc1ccc(Nc2nc(N3CCCCC3)nc(N3CCCCC3)n2)cc1,-13,.,-0.46,26,4,.
O=C(c1ccc([N+](=O)[O-])cc1)N(Cc1ccc(Cl)cc1Cl)N1C(=O)CCCC1=O,1,.,-0.032,3,12,.
O=C(c1cc2c(=O)oc3ccccc3c2s1)N1CCOCC1,3,-6,0.47,2,4,-4.6*
CC(=O)NC1=C(C#N)C(c2ccccc2)c2c(ccc3ccccc23)O1 (stereo not drawn),-16,.,-0.026,-8,24,.
Cc1ccc2c(c1)NC(=O)C(CC(=O)NCCCN1CCCCC1)O2 (stereo not drawn),8,-13,0.0084,-4,0,0.34
Cn1ncc(Br)c1C(=O)OCC(=O)Nc1nc(-c2ccccc2)cs1,.,.,0.0085,.,.,.
COC(=O)c1ccccc1NC1=C/C(=N\S(=O)(=O)c2cccs2)c2ccccc2C1=O,-12,.,-3*,-4,19,.
O=C(O)C1CC=CCC1C(=O)Nc1ccc(S(=O)(=O)N2CCCc3ccccc32)cc1 (stereo not drawn),5,61*,1.3*,2,5,-0.54
CCCOC(=O)CSC1=C(C#N)C(c2ccccc2OC)C(C#N)C(=O)N1 (stereo not drawn),-1,11,0.39,-5,1,.
CN(C)c1nc(Nc2ccccc2)nc(N(C)C)n1,7,.,0.14,1,10,.
CCc1sc(C(=O)NC2CCN(C)CC2)cc1Br,2,-9,-0.72,5,4,-3.7
O=C(Nc1cccc(NC(=O)c2ccc(-c3cccc(Br)c3)o2)c1)c1ccco1,-34,33,1.4,9,21,-3.4*
FC(F)(F)c1cnc2c(c1)Nc1ccccc1S2,-2,7,-0.51,33*,22,3.3
O=C(COc1ccccc1F)NC1CCN(Cc2ccccc2)CC1,0,.,-0.56,54*,28,.
Cc1cccc(N2CCN(C(=O)c3cc4c(=O)n(C)c5ccccc5c4n3C)CC2)c1C,-13,-2,-0.44,3,40*,-0.79
Cc1nn(-c2ccccc2)c(C)c1C(=O)OCC(=O)NC12CC3CC(CC(C3)C1)C2,-7,.,3.1*,1,18,.
Cc1cc(C)cc(-n2c(C)cc(/C=N/NC(=O)c3cccc([N+](=O)[O-])c3C)c2C)c1,-11,.,0.22,3,15,.
SMILES,Ecoli WT expand,Ecoli tolC,DAT uptake mod,PostGolgi yeast,PostGolgi ctrl,D1 mod
CCCOc1ccc(N2C(=O)CC(N3CCC(c4nncn4CC)CC3)C2=O)cc1 (stereo not drawn),4,-13,-0.8,-11,22,0.0097
O=C(/C=C\Nc1ccccn1)c1ccccc1,12,5,0.2,4,14,-6.9*
CNS(=O)(=O)c1cccc(C(=O)OCC(=O)N2CCc3ccccc3C2)c1,-2,.,-0.82,-8,3,.
O=C1c2ccccc2C(Nc2ccc(F)cc2F)N1CCN1CCOCC1 (stereo not drawn),-4,-10,-0.12,2,4,-0.82
CC(=O)c1c(C)[nH]c(C(=O)COC(=O)CN(C)S(=O)(=O)c2ccc(Cl)cc2)c1C,1,.,1.7,-2,1,.
Cc1cccc2cc(CN(Cc3ccc(F)cc3)C(=O)N(C)C)c3nnnn3c12,-5,3,-1.2,12,32*,-0.58
CCN(CC)CCC(c1ccc2c(c1)OCO2)c1c(O)cc(OC)cc1OC (stereo not drawn),.,.,-0.4,.,.,.
Cc1cccc(C)c1N(CC(O)Cn1c2ccccc2c2ccccc21)S(C)(=O)=O (stereo not drawn),-18,.,1.3,-5,16,.
Cc1cccnc1Nc1nc(-c2ccc(O)c(O)c2)cs1,23,.,4.6*,-1,83*,.
CC(=O)Nc1sc2c(c1CN1CCN(c3ccccn3)CC1)CCCC2,.,21,0.55,.,.,-3.3*
CCc1cc(N2CCOCC2)cc2c1[nH]c1ccccc12,-1,-13,-0.43,-11,36*,2.6
COc1ccc(-c2csc(Nc3ncccc3C)n2)cc1OC,5,.,1.6,0,-2,.
O=C(CN1C(=O)C2CC=CCC2C1=O)NCC1COc2ccccc2O1 (stereo not drawn),10,.,-0.2,4,-8,.
Nc1ccc(CCc2nc3ccccc3o2)cc1,2,12,0.091,-3,4,-3.6*
COC(=O)c1cn(NC(=O)c2ccc(OC)c(OC)c2)c(=O)c2ccccc12,-4,.,-0.4,18,0,.
CCC(C)(C)n1nnnc1C(c1ccncc1)N1CCC(Cc2ccccc2)CC1 (stereo not drawn),-3,.,0.0055,2,14,.
COc1cnc(-c2ccccn2)nc1Oc1ccccc1Cl,6,.,-2.5,-14,8,.
C#CCNC(=O)C1=C[C@H](C)C[C@H](OCc2ccc(CO)cc2)O1,.,.,-0.63,.,.,.
C=CCNc1nc2c(c(=O)n(C)c(=O)n2C)n1Cc1ccc(F)cc1,-2,1,-2.6,1,8,-2.8
CCOC(=O)CC1C(=O)NCCN1C(=O)c1ccc(F)cc1F (stereo not drawn),-2,.,-3.4*,-6,-5,.
Cc1ccc(N2C(=O)C3ON(c4ccccc4)C(c4ccncc4)C3C2=O)c(C)c1 (stereo not drawn),2,12,-0.12,20,10,.
Cc1ccc(C)c(N2CCN(C(=O)c3cc4sccc4n3C)CC2)c1,-6,76*,0.82,-2,36*,-0.025
Cc1cc(N2CCN(C(=O)c3ccco3)CC2)n2ncc(-c3ccccc3)c2n1,-4,25,0.57,101*,102*,-1.8
Cc1cccc(NC(=O)C2CC(O)CN2C(=O)OCc2ccccc2)c1 (stereo not drawn),1,0,-0.75,-1,3,-3.9*
Cc1ccc(Sc2nnc(Cc3ccccc3)c3ccccc23)cc1,-6,.,-0.59,9,34*,.
COc1ccc(N2C(=O)C3CCCN3C2c2ccc(C)o2)cc1Cl (stereo not drawn),5,-6,-0.11,-4,15,0.69
COc1ccc(-c2nc(Cn3c(SCc4ccccc4F)nc4ccncc43)c(C)o2)cc1,-10,.,0.27,-7,11,.
COc1ccc(C2C(C#N)=C(N)Oc3n[nH]c(C)c32)cc1Cn1nnc2ccccc21 (stereo not drawn),9,15,0.47,8,-3,1.4
Cc1nc2ccccc2nc1N1CCCCC1,2,-11,1.6,0,17,1.2
